Test results as given in paper PMC8851646 (ACS Omega, 2022).
pIC50: −log10 of the molar value. Converted amounts (≈) assume the structure as drawn. Read-outs that look alike come from different tables or passages of the source.

Experiments:
P. aeruginosa = conditions: against P. aeruginosa; cited from earlier work
[1] = tested on: K. pneumoniae wbbM mutant (NB29018) co-cultured with T. pyriformis; assay: Tp/Kp co-culture assay with cell surface-defective wbbM mutant; type: cell-based, Klebsiella pneumoniae; conditions: Tp threshold 4625–18,500 Tp/mL
[2] = tested on: K. pneumoniae NB29017 co-cultured with T. pyriformis; assay: T. pyriformis/K. pneumoniae; type: cell-based, Klebsiella pneumoniae
K. pneumoniae NB29017 [3] = assay: Electron microscopy of cell surface material; type: cell-based, Klebsiella pneumoniae; conditions: grown in SM medium with 32 μg/mL compound
Procedure, shortened: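 K. pneumoniae NB29017 grown overnight with shaking at 37 °C in 10 mL SM medium, with or without test compound at 32 μg/mL. Diluted 1:50 into the same medium and grown to OD600 of about 2. Cells pelleted at 3000g and washed in Na-cacodylate pH 7.2. Fixed 2 h at 4 °C (2.5% glutaraldehyde, 1% tannic acid, 0.1 M Na-cacodylate, pH 7.2). Pelleted, taken up in cacodylate buffer and examined by electron microscopy.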

K. pneumoniae NB29017 [4] = assay: Qualitative inhibition of mucoid appearance of colonies on solid LB agar; type: cell-based, Klebsiella pneumoniae; conditions: 4 fully mucoid, 0 nonmucoid, by eye
Procedure, shortened: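 Test compound dissolved in DMSO (12.8 mg/mL stock) and mixed into melted LB agar at 0–16 μg/mL final, then set in six-well plates. Mucoid wild-type NB29017 streaked for single colonies in each well. Plates incubated 18 h at 37 °C, then 2 h at 4 °C. Mucoid appearance scored by eye from 0 (none) to 4 (normal hypermucoid).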

[5] = tested on: erythrocytes from defibrinated sheep blood; assay: Red blood cell hemolysis; type: cell-based; conditions: Table 1; concentration causing 50% hemolysis
Red blood cell hemolysis = type: cell-based, sheep; conditions: sheep, erythrocytes from defibrinated sheep blood, pH 7.5
[6] = Cytotoxicity in K562 cells; type: cell-based; conditions: human
Staphylococcus aureus = assay: Antibacterial MIC, Gram-positive control; type: cell-based; conditions: read-out: MIC Sa
P. aeruginosa LpxC = target: T1, P. aeruginosa LpxC (Pseudomonas aeruginosa, UniProt P47205); assay: Inhibition of purified LpxC enzyme; type: biochemical
T1 sequence (P47205 1-303): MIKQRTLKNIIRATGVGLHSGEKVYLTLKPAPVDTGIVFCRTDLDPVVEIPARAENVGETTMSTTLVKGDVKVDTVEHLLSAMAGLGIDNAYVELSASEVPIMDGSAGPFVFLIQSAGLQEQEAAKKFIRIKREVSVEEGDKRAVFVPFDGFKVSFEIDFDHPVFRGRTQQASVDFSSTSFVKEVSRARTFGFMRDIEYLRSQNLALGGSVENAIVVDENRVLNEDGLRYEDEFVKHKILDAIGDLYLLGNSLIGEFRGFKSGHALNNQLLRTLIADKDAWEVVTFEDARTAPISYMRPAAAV

K. pneumoniae NB29017 [7] = assay: Agar MIC; type: cell-based; conditions: Klebsiella pneumoniae, NB29017, read-out: agar MIC
K. pneumoniae NB29017 [8] = assay: Kp-only counterscreen for direct antibacterial activity; type: cell-based; conditions: Klebsiella pneumoniae, NB29017, read-out: IC50 for Kp only, hit from the HTS
K. pneumoniae (Kp) = assay: Antibacterial MIC, broth; type: cell-based; conditions: Klebsiella pneumoniae, read-out: MIC, broth-based
[9] = read-out: Tp/Kp IC50, Table 2; expressed as μg/mL for comparison to agar values
[10] = read-out: IC50 Tp/Kp, Table 1; freshly dissolved powder, top concentration 20 μM

## C=CCSc1nnc(C)c(O)n1 [D1, C=CCSc1nnc(C)c(O)n1, reference compound]
P. aeruginosa
  efficacy in an animal model of infection: efficacy
[1]
  activity in the Tp/Kp wbbM assay: largely retained
[2]; read-out: Tp/Kp IC50, D1 control on the same plate, Tp set at 25000
  pIC50: 5.64
[2]; read-out: Tp/Kp IC50, D1 control on the same plate; Tp set at 25000
  pIC50: 5.56
[2]; [9]
  IC50: 0.54 µg/mL
[2]; read-out: median IC50 for D1 across 28 hit confirmation runs, standard deviation of 0.3
  pIC50: 5.70
K. pneumoniae NB29017 [3]
  surface polysaccharide material by electron microscopy: largely devoid of this
K. pneumoniae NB29017 [4]; 2 μg/mL compound in agar
  qualitative score on solid medium: 4
K. pneumoniae NB29017 [4]; 4 μg/mL compound in agar
  qualitative score on solid medium: 3
K. pneumoniae NB29017 [4]; 8 μg/mL compound in agar
  qualitative score on solid medium: slight
K. pneumoniae NB29017 [4]; 16 μg/mL compound in agar
  qualitative score on solid medium: 1

## COc1ccc2nc(NC(=O)c3cc(=O)c4ccccc4o3)sc2c1 [compound 63, COc4ccc3N=C(NC(=O)C2=CC(=O)c1ccccc1O2)Sc3c4]
[5]
  RBC hemolysis (HC50): 64 µM
Red blood cell hemolysis
  hemolysis at 1 h: 8.3%
[6]
  pIC50: 4.46
Staphylococcus aureus
  MIC: > 128 µg/mL
[2]; [10]
  pIC50: 6.96
[2]; [9]
  IC50: 0.04 µg/mL
K. pneumoniae NB29017 [4]; 1 μg/mL compound in agar
  qualitative score on solid medium: 1
K. pneumoniae NB29017 [4]; 2 μg/mL compound in agar
  qualitative score on solid medium: 0
K. pneumoniae NB29017 [4]; 4 μg/mL compound in agar
  qualitative score on solid medium: 0
K. pneumoniae NB29017 [4]; 8 μg/mL compound in agar
  qualitative score on solid medium: 0
K. pneumoniae NB29017 [4]; 16 μg/mL compound in agar
  qualitative score on solid medium: 0

## CC(C)(N)C(NC(=O)c1ccc(OCC#CC2CC2)cc1)C(=O)NO (stereo not drawn) [compound 180, CC(C)(N)C(NC(=O)c1ccc(cc1)OCC#CC2CC2)C(=O)NO]
[6]
  pIC50: 4.16
Staphylococcus aureus
  MIC: > 128 µg/mL
[2]; [10]
  pIC50: 5.94
P. aeruginosa LpxC
  pIC50: 7.40

## O=CN(O)CCCP(=O)(O)O [fosmidomycin]
K. pneumoniae NB29017 [7]
  MIC: 0.5 µg/mL (≈ 2.73 µM)
K. pneumoniae NB29017 [8]
  pIC50: < 4.70
K. pneumoniae (Kp)
  MIC: > 128 µg/mL
[2]; read-out: IC50 for Tp/Kp, hit from the HTS
  pIC50: > 7.11
